Results on 17 molecules are retold here after ChEMBL document CHEMBL3425479, “Discovery, synthesis, and molecular pharmacology of selective positive allosteric modulators of the δ-opioid receptor” (J Med Chem, 2015).

The source made the active and inactive calls. No cut-off for these calls is given here.

The target in data set [1] is T1, Delta-type opioid receptor (Homo sapiens, UniProt P41143). To be noted: CHO.
In data set [2] the target is T1, Delta-type opioid receptor. The conditions noted are these: CHO. The source holds these as a separate data set.
Data set [3] concerns the target T1, Delta-type opioid receptor. To be noted: CHO. This is another data set of the same source.
Data set [4] addresses T1, Delta-type opioid receptor. Nature of the data set: Partial agonist activity at human delta opioid receptor expressed in CHO cells after 1 hr by [35S]GTPgammaS binding assay relative to SNC80. Format: functional, cell-based.
For data set [5], the target named is T1, Delta-type opioid receptor. To be noted: CHO. The source holds these as a separate data set.
For data set [6], the target named is T1, Delta-type opioid receptor. The data set can be described thus: Agonist activity at human delta opioid receptor-1 expressed in CHO cells after 90 mins by beta-arrestin recruitment assay. Format: cell-based. A digest of the protocol:
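PathHunter CHO cells (OPRD1 or OPRM1) plated overnight at 37 °C in F-12 with 10% FBS and 25 mM HEPES. […] Incubated 90 min at room temperature, then luminescence read 1 h after detection reagent.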

The target in data set [7] is T1, Delta-type opioid receptor. Nature of the data set: Positive allosteric modulation of human delta opioid receptor-1 expressed in CHO cells assessed as potentiation of leu-enkephalin-induced response after 90 mins by beta-arrestin recruitment assay. It is filed as cell-based.
Another data set addresses Mu-type opioid receptor (Homo sapiens, UniProt P35372). The data set can be described thus: Positive allosteric modulation of human mu opioid receptor-1 expressed in CHO cells assessed as potentiation of endomorphin 1-induced response after 90 mins by beta-arrestin recruitment assay. It is filed as cell-based. On the technique in general: Arrestin recruitment assays detect the binding of arrestin to an activated receptor.

Data set [8] deals with CHO. The data set can be described thus: Selectivity ratio of EC50 for human mu opioid receptor-1 expressed in CHO cells to EC50 for human delta opioid receptor-1 expressed in CHO cells. Format: cell-based. In outline: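 The δ/μ potency ratio is built from PAM-mode β-arrestin EC50 values in PathHunter CHO-OPRD1 and CHO-OPRM1 cells. […] Incubation was 90 min at room temperature with luminescence read-out.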

Data set [9] has as its system CHO. The data set can be described thus: Effect on delta receptor deficient CHO cells assessed as inhibition of cAMP accumulation. It is filed as functional, cell-based. The conditions noted are these: Cricetulus griseus. In outline: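 Parental CHO cells lacking δ receptor, test compound added alone. Cells in HBSS + 25 mM HEPES + 0.05% BSA, 2000 cells/well, with forskolin at 2 μM final. Incubated 45 min at rt. cAMP measured by TR-FRET (665/615 nm ratio) against a cAMP standard curve run alongside.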
(cAMP levels reflect the balance of adenylyl cyclase and phosphodiesterase activity.)

Data set [10] is described as follows: Solubility of the compound in HBSS/HEPES/FBS assessed as particulate matter formation at >3 uM by nephelometric analysis. To be noted: buffer. It is filed as physicochemical.
Data set [11] can be described thus: Solubility of the compound in phosphate buffered saline assessed as particulate matter formation at >1 uM by nephelometric analysis. Format: physicochemical. The conditions noted are these: buffer.
Data set [12] has as its system CHO. Nature of the data set: Induction of ERK2 phosphorylation in delta receptor deficient CHO cells. It is filed as cell-based. The conditions noted are these: Cricetulus griseus. In outline: (§1)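 Parental CHO cells lacking δ receptor, test compound added alone. Cells serum-starved overnight in DMEM, then stimulated at 37 °C. Phospho-ERK1/2 measured in lysates by AlphaScreen SureFire. Basal in serum-free medium was set as 0% and 10% serum response as 100%.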

For data set [13], the system named is CHO. The data set can be described thus: Induction of ERK1 phosphorylation in delta receptor deficient CHO cells. Format: cell-based. The conditions noted are these: Cricetulus griseus. A digest of the protocol:
as §1

Data set [14] deals with T1, Delta-type opioid receptor. To be noted: CHO. The source holds these as a separate data set.
The target of data set [15] is T1, Delta-type opioid receptor. The conditions noted are these: CHO. The source holds these as a separate data set.
The target of data set [16] is T1, Delta-type opioid receptor. The conditions noted are these: CHO. The source holds these as a separate data set.
The target of data set [17] is T1, Delta-type opioid receptor. To be noted: CHO. This is another data set of the same source.

T1 sequence (P41143 whole entry): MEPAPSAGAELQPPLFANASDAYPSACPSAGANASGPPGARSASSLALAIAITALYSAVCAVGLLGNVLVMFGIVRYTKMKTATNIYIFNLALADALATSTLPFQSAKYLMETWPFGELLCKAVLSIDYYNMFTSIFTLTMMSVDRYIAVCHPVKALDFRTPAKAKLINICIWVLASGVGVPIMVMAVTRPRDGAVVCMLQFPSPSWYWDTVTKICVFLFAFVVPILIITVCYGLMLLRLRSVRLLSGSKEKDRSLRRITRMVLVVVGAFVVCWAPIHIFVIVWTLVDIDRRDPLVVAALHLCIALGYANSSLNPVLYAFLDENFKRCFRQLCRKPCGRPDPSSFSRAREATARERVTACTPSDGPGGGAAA
Mu-type opioid receptor, sequence (P35372 whole entry): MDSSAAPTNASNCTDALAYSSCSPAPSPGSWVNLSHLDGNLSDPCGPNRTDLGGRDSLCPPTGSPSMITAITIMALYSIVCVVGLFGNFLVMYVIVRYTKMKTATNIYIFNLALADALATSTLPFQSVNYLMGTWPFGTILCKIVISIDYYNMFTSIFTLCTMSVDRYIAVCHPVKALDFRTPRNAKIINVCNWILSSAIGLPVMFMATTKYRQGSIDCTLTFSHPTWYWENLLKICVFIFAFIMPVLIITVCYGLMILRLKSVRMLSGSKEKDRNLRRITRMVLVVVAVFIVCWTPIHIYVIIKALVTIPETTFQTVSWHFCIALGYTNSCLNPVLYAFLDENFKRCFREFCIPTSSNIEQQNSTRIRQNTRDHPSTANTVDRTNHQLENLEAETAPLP

Turning to `CN1CC[C@]2(c3cccc(O)c3)Cc3nc4ccccc4cc3C[C@H]2C1`, the log(activity) in [1] turned out to be 0.67; in data set [5], 0.22. For the same molecule, the pKA in data set [2] stood at 8.4; in data set [3], 7.6. The molecule further showed an Activity in data set [4] of 84%.

As usually defined, the EC50 is the concentration needed to bring the measured effect to its halfway point. By Emax is commonly meant the greatest response seen or fitted, relative to the assay's reference. On to `CC1(C)CC(=O)C2=C(C1)OC1=C(C(=O)CC(C)(C)C1)C2c1ccc(OCc2cccc(F)c2)cc1`, for which the outcome in [6] was inactive. The EC50 worked out at 1000 nM in data set [7] and 7 µM on Mu-type opioid receptor. Besides, at Mu-type opioid receptor, the Emax was found to be 182%. The Ratio EC50 in the data set on CHO [8] was 7.

Take `CC1(C)CC(=O)C2=C(C1)OC1=C(C(=O)CC(C)(C)C1)C2c1ccc(OCc2ccccc2Cl)cc1`: the outcome in data set [6] was inactive. For the same molecule, the figures for the EC50 (in data set [7]; on Mu-type opioid receptor) were 300 nM and > 10 µM, respectively. Moreover, the Emax at Mu-type opioid receptor is > 100%.

For `CC1(C)CC(=O)C2=C(C1)OC1=C(C(=O)CC(C)(C)C1)C2c1ccc(OCc2ccc(F)cc2)cc1`, the EC50 in data set [7] worked out at 100 nM.

In the case of `CC1(C)CC(=O)C2=C(C1)OC1=C(C(=O)CC(C)(C)C1)C2c1ccc(OCc2ccccc2OC(F)F)cc1`, the result in data set [6] was inactive. The EC50 in data set [7] turned out to be 200 nM. Further, at Mu-type opioid receptor, the EC50 was 3 µM and the Emax was determined as 80%. In addition, in the data set with CHO [8], the Ratio EC50 was found to be 15.

For the molecule `CC1(C)CC(=O)C2=C(C1)OC1=C(C(=O)CC(C)(C)C1)C2c1ccc(OCc2ccccc2CO)cc1`, in [6], the outcome was inactive. In addition, the concentration for a half-maximal effect (EC50) in data set [7] was determined as 1000 nM. Also, at Mu-type opioid receptor, the EC50 stood at 10 µM and the Emax amounted to 112%. In addition, in the data set with CHO [8], the Ratio EC50 worked out at 10.

Take `CC1(C)CC(=O)C2=C(C1)OC1=C(C(=O)CC(C)(C)C1)C2c1ccc(OCc2ccccc2OC(F)(F)F)cc1`: the outcome in data set [6] was inactive. The EC50 in data set [7] was 300 nM. In addition, at Mu-type opioid receptor, the EC50 worked out at 2 µM and the Emax turned out to be 111%. Besides, in the data set on CHO [8], the Ratio EC50 amounted to 7.

For the molecule `Cc1ccccc1COc1ccc(C2C3=C(CC(C)(C)CC3=O)OC3=C2C(=O)CC(C)(C)C3)cc1`, the outcome with CHO [9], in the data set on CHO [12] and with CHO [13] was inactive. Further, the solubility entry in [10] and in [11] was “Insoluble” in each case.

Turning to `Cc1ccc(COc2ccc(C3C4=C(CC(C)(C)CC4=O)OC4=C3C(=O)CC(C)(C)C4)cc2)cc1`, in data set [6], the result was inactive. For the same molecule, the EC50 in [7] came out at 300 nM. On Mu-type opioid receptor, the EC50 is 4 µM and the Emax stood at 65%. The Ratio EC50 with CHO [8] was found to be 13.

Turning to `CC1(C)CC(=O)C2=C(C1)OC1=C(C(=O)CC(C)(C)C1)C2c1ccc(OCc2ccccc2F)cc1`, the EC50 in [7] amounted to 100 nM.

On to `CC1(C)CC(=O)C2=C(C1)OC1=C(C(=O)CC(C)(C)C1)C2c1ccc(OCc2ccccc2S(C)(=O)=O)cc1`, for which the result in data set [6] was inactive. Further, in data set [7], the EC50 came out at 900 nM. Further, at Mu-type opioid receptor, the EC50 was found to be 5 µM and the Emax is 42%. In the data set with CHO [8], the Ratio EC50 was 6.

With `CC1(C)CC(=O)C2=C(C1)OC1=C(C(=O)CC(C)(C)C1)C2c1ccc(OCc2cccc(Cl)c2Cl)cc1`, in data set [7], the EC50 was found to be 100 nM.

On to `CC1(C)CC(=O)C2=C(C1)OC1=C(C(=O)CC(C)(C)C1)C2c1ccc(OCc2ccccc2Br)cc1`, for which, in [7], the EC50 is 50 nM. Also, the solubility entry in data set [10] and in [11] was “Insoluble” throughout.

Turning to `C=CCN1C[C@H](C)N([C@H](c2ccc(C(=O)N(CC)CC)cc2)c2cccc(OC)c2)C[C@H]1C`, the pKA in data set [14] worked out at 6.38; in data set [2], 7.7; in [3], 7.7; in data set [16] it was 7.7. In addition, the log(activity) was determined as 0.56 in [1], 0.86 in [15], 0.66 in data set [17] and 1.06 in data set [5].

Regarding `Cc1cccc(COc2ccc(C3C4=C(CC(C)(C)CC4=O)OC4=C3C(=O)CC(C)(C)C4)cc2)c1`, the outcome in [6] was inactive. The EC50 in [7] came to 200 nM. Besides, at Mu-type opioid receptor, the EC50 is 3 µM and the Emax was 120%. In addition, the Ratio EC50 in the data set with CHO [8] was determined as 15.

As for `CC1(C)CC(=O)C2=C(C1)OC1=C(C(=O)CC(C)(C)C1)C2c1ccc(OCc2ccccc2)cc1`, the outcome in data set [6] was inactive. Also, on Mu-type opioid receptor, the EC50 came to 6 µM and the Emax amounted to 130%. Besides, the Ratio EC50 in the data set with CHO [8] was determined as 30.

As to `CC1(C)CC(=O)C2=C(C1)OC1=C(C(=O)CC(C)(C)C1)C2c1ccc(OCc2ccccc2C(F)(F)F)cc1`, the outcome in data set [6] was inactive. The EC50 in [7] is > 10000 nM. For the same molecule, on Mu-type opioid receptor, the EC50 is > 10 µM and the Emax was > 20%.
